One assay deals with A549. Kind of assay: Antiproliferative activity against human A549 cells after 48 hrs by MTT assay. The format is functional, cell-based. The note with it: A549, 48 h. Put shortly: (§1)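 Cells seeded at 5.0×10^3 per well, pre-incubated 12 h at 37 °C, 5% CO2, then exposed to compounds for 48 h; DMSO-only control. MTT (2.5 mg/mL) added for 4 h, formazan dissolved in DMSO, absorbance at 570 nm. Each dose tested in triplicate; IC50 from percentage survival relative to negative control.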
On the technique in general: Tetrazolium assays rely on reduction of a dye to a coloured formazan, in cell work by metabolically active cells.

The test system of another assay is U2OS. Description: Antiproliferative activity against human U2OS cells after 48 hrs by MTT assay. The format is functional, cell-based. In short, it runs like this:
as §1

In another assay the test system is A-375. Description: Antiproliferative activity against human A-375 cells after 48 hrs by MTT assay. The format is functional, cell-based. Particulars: A-375, 48 h. In short, it runs like this: as §1
The test system of a further assay is HCT-116. Kind of assay: Antiproliferative activity against human HCT-116 cells after 48 hrs by MTT assay. The format is functional, cell-based. Particulars: HCT-116, 48 h. In short, it runs like this: as §1
The nature of assay [1]: Stabilization of 5'-FAM/3'-TAMRA labeled c-myc promoter i-motif DNA FPy33T (unknown origin) assessed as change in melting temperature at 1 uM by FRET assay (reference value: 53.2 degreeC). Put shortly: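 FRET melting of dual FAM/TAMRA-labelled FPy33T annealed in 1× BPES (30 mM potassium phosphate, 1 mM EDTA, 100 mM KCl), pH 5.5. Final 0.2 µM DNA with or without ligand. Excitation 470 nm, emission 530 nm, read every 1 °C over 37–99 °C. ΔTm taken against DNA alone.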

Assay [2] has as its target Quadruplex DNA. Description: Binding affinity to 5'-biotin labeled c-myc promoter G-quadruplex DNA Pu27 (unknown origin) by surface plasmon resonance method. The format is nucleic-acid assay. In short, it runs like this:
(§2)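 SPR: 5'-biotin DNA diluted to 1 μM and captured (1000 RU) on a sensor chip, with a blank cell as reference. Running buffers: Py33 in 20 mM MES pH 5.8, 100 mM KCl, 0.05% Tween-20; Pu27 and duplex in 50 mM Tris-HCl pH 7.4, 100 mM KCl. Six ligand concentrations serially diluted from DMSO stock. Association 260 s, dissociation 300 s at 25 °C; NaOH regeneration; blank sensorgrams subtracted.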

The next assay relates to HeLa. Description: Antiproliferative activity against human Hela cells after 48 hrs by MTT assay. Format: functional, cell-based. Put shortly:
as §1

Another assay relates to Huh-7. Description: Antiproliferative activity against human Huh-7 cells after 48 hrs by MTT assay. The note with it: Huh-7, 48 h. The format is functional, cell-based. Put shortly: as §1
Assay [3] is described as follows: Stabilization of 5'-FAM/3'-TAMRA labeled hairpin DNA F10T (unknown origin) assessed as change in melting temperature at 1 uM by FRET assay (reference value: 59.1 degreeC).
For a further assay, the system named is SiHa. Kind of assay: Antiproliferative activity against human SiHa cells after 48 hrs by MTT assay. The format is functional, cell-based. Put shortly:
as §1

Assay [4] relates to Quadruplex DNA. Description: Stabilization of 5'-FAM/3'-TAMRA labeled c-myc promoter G-quadruplex DNA FPu22T (unknown origin) assessed as change in melting temperature at 1 uM by FRET assay (reference value: 66.5 degreeC). The format is nucleic-acid assay. Put shortly: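 FRET melting of dual FAM/TAMRA-labelled FPu22T annealed in 10 mM Tris-HCl pH 7.4 with KCl. Final 0.2 µM DNA with or without ligand. Excitation 470 nm, emission 530 nm, read every 1 °C over 37–99 °C on a real-time PCR cycler. ΔTm = Tm(DNA+ligand) − Tm(DNA).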

Another assay addresses dsDNA. Kind of assay: Binding affinity to 5'-biotin labeled duplex DNA (unknown origin) by surface plasmon resonance method. Format: nucleic-acid assay. In short, it runs like this: as §2
The target in a further assay is ssDNA. Kind of assay: Binding affinity to 5'-biotin labeled single-stranded DNA Py33 (unknown origin) by surface plasmon resonance method. Format: nucleic-acid assay. A general note: SPR reads the build-up and loss of mass on a sensor chip optically.
Assay [5] is described as follows: Binding affinity to 5'-biotin labeled c-myc promoter i-motif DNA Py33 (unknown origin) by surface plasmon resonance method. In short, it runs like this:
as §2

As to `Cc1ccc2nc3ccccc3c(NCCCCNc3c4ccccc4nc4ccc(C)cc34)c2c1`, the half-inhibitory concentration (IC50) in the assay on A549 amounted to 320 nM; in the assay on U2OS, 790 nM; in the assay with A-375, 920 nM; with HCT-116, 910 nM; in the assay on HeLa, 1360 nM; in the assay with Huh-7, 3290 nM. Half-maximal inhibition with SiHa (IC50) was put at 2440 nM. Also, the ΔTm in assay [1] amounted to 0.4 °C; in assay [3], 2 °C; with Quadruplex DNA [4], 13.9 °C. Binding at Quadruplex DNA [2] was put at a Kd of 1600 nM.
Consider `c1ccc2c(NCCCCCCCNc3c4ccccc4nc4ccccc34)c3ccccc3nc2c1`, for which the Kd at dsDNA turned out to be 7400 nM; at Quadruplex DNA [2], 11600 nM; at ssDNA it was 14700 nM. Besides, the shift in melting temperature (ΔTm) amounted to 0.6 °C in assay [1], 9.3 °C in assay [3] and 8.8 °C with Quadruplex DNA [4].
Regarding `Cc1ccc2nc3ccccc3c(NCCCN(C)CCCNc3c4ccccc4nc4ccc(C)cc34)c2c1`, the IC50 with A549 came to 1160 nM; with U2OS, 2040 nM; in the assay with A-375 it was 230 nM; in the assay on HCT-116, 1950 nM; with HeLa, 370 nM; with Huh-7, 190 nM. The midpoint of inhibition with SiHa, the IC50, lay at 490 nM. Also, the Kd on dsDNA turned out to be 16400 nM; on Quadruplex DNA [2], 6900 nM; in assay [5], 10700 nM; on ssDNA, 8910 nM. In addition, the shift in melting temperature (ΔTm) in assay [1] was found to be 6.4 °C; in assay [3], 6.2 °C; with Quadruplex DNA [4], 12.1 °C.
As for `c1ccc2c(NCCCNc3c4ccccc4nc4ccccc34)c3ccccc3nc2c1`, the IC50 in the assay with A549 was 1730 nM; in the assay on U2OS, 1600 nM; in the assay with A-375, 2050 nM; in the assay with HCT-116, 3510 nM; with HeLa it was 2620 nM; in the assay on Huh-7 it was 5560 nM. For the same compound, 3060 nM corresponded to half-maximal inhibition in the assay on SiHa (IC50). The results for the dissociation constant Kd at dsDNA, at Quadruplex DNA [2] and on ssDNA were 10100 nM, 4300 nM and 13700 nM, respectively. Further, the ΔTm is 1.3 °C in assay [1], 2.2 °C in assay [3] and 14 °C in the assay with Quadruplex DNA [4].
On to `Cc1ccc2nc3ccccc3c(NCCCCCCNc3c4ccccc4nc4ccc(C)cc34)c2c1`, for which the values for the ΔTm (in assay [1]; in assay [3]; in the assay with Quadruplex DNA [4]) were 1.2 °C, 1.7 °C and 10 °C, respectively. Further, the Kd amounted to 14300 nM at Quadruplex DNA [2] and 25100 nM in [5].
Consider `Cc1ccc2nc3ccc(C)cc3c(NCCCCCCCNc3c4cc(C)ccc4nc4ccc(C)cc34)c2c1`, for which the Kd at dsDNA came to 10700 nM; at Quadruplex DNA [2], 6100 nM; on ssDNA, 8800 nM. For the same compound, the ΔTm was 1.4 °C in assay [1], 1.8 °C in [3] and 15.7 °C in the assay with Quadruplex DNA [4].
In the case of `Cc1ccc2nc3ccc(C)cc3c(NCCCN(C)CCCNc3c4cc(C)ccc4nc4ccc(C)cc34)c2c1`, the IC50 in the assay on A549 came to 520 nM; with U2OS, 440 nM; with A-375, 130 nM; in the assay on HCT-116, 2470 nM; in the assay with HeLa, 850 nM; in the assay with Huh-7, 270 nM. Further, in the assay with SiHa, half-maximal inhibition (IC50) was put at 370 nM. Besides, the Kd was 22200 nM at dsDNA, 5500 nM at Quadruplex DNA [2], 10500 nM in assay [5] and 13900 nM at ssDNA. For the same compound, the thermal shift (ΔTm) was 4.5 °C in assay [1], 3.8 °C in [3] and 15.6 °C in the assay with Quadruplex DNA [4].
`Cc1ccc2nc3ccccc3c(NCCCCCCCNc3c4ccccc4nc4ccc(C)cc34)c2c1`: the dissociation constant (Kd) turned out to be 24800 nM on dsDNA and 10300 nM on Quadruplex DNA [2]. Moreover, the ΔTm in [1] was 3.4 °C; in assay [3], 3.6 °C; in the assay on Quadruplex DNA [4], 15.3 °C.
For `Cc1ccc2nc3ccc(C)cc3c(NCCCCCNc3c4cc(C)ccc4nc4ccc(C)cc34)c2c1`, the IC50 was 720 nM in the assay with A549; 1330 nM with U2OS; 510 nM in the assay on A-375; 950 nM with HCT-116; 660 nM in the assay with HeLa; 2810 nM in the assay on Huh-7. The compound also yielded a 50% inhibitory concentration (IC50) in the assay on SiHa of 1660 nM. Besides, the values for the dissociation constant (Kd) at dsDNA, at Quadruplex DNA [2] and at ssDNA were 33600 nM, 7300 nM and 23700 nM, respectively. In addition, the ΔTm worked out at 1 °C in [1], 2.7 °C in assay [3] and 11 °C in the assay on Quadruplex DNA [4].
On to `Cc1ccc2nc3ccc(C)cc3c(NCCCCCCNc3c4cc(C)ccc4nc4ccc(C)cc34)c2c1`, for which the figures for the thermal shift (ΔTm) (in assay [1]; in [3]; in the assay on Quadruplex DNA [4]) were 10.1 °C, 2.7 °C and 16.8 °C, respectively. In addition, the results for the dissociation constant (Kd) (at Quadruplex DNA [2]; in assay [5]; at ssDNA) were 1100 nM, 12400 nM and 4700 nM, respectively.
On to `CN(CCCNc1c2ccccc2nc2ccccc12)CCCNc1c2ccccc2nc2ccccc12`, for which the IC50 with A549 was 350 nM; in the assay on U2OS, 130 nM; in the assay on A-375 it was 120 nM; in the assay with HCT-116, 190 nM; in the assay on HeLa it was 340 nM; with Huh-7, 800 nM. In the assay with SiHa, this compound registered an IC50 of 2510 nM. The Kd was 8100 nM at dsDNA, 18300 nM at Quadruplex DNA [2] and 9100 nM in assay [5]. Further, the results for the ΔTm (in assay [1]; in assay [3]; with Quadruplex DNA [4]) were 7.3 °C, 10.8 °C and 7.7 °C, respectively.
For the compound `Cc1ccc2nc3ccc(C)cc3c(NCCCCNc3c4cc(C)ccc4nc4ccc(C)cc34)c2c1`, the IC50 stood at 470 nM in the assay with A549; 550 nM in the assay on U2OS; 1920 nM in the assay on A-375; 2060 nM in the assay on HCT-116; 1470 nM with HeLa; 2680 nM with Huh-7. Further, the IC50 in the assay with SiHa came out at 3700 nM. For the same compound, the ΔTm is 9.1 °C in assay [1], 0.8 °C in assay [3] and 10.4 °C with Quadruplex DNA [4]. Besides, the Kd at Quadruplex DNA [2] worked out at 2900 nM; in [5], 16000 nM; on ssDNA, 6800 nM.
Take `Cc1ccc2nc3ccccc3c(NCCCCCNc3c4ccccc4nc4ccc(C)cc34)c2c1`: the IC50 in the assay on A549 stood at 830 nM; in the assay on U2OS, 1420 nM; with A-375 it was 1830 nM; with HCT-116, 1680 nM; in the assay on HeLa, 1650 nM; with Huh-7 it was 3670 nM. In addition, the concentration for half-maximal inhibition (IC50) in the assay with SiHa is 2520 nM. Besides, the thermal shift (ΔTm) in assay [1] came to 0.2 °C; in assay [3] it was 1.9 °C; with Quadruplex DNA [4] it was 11.4 °C. Moreover, the results for the Kd (on Quadruplex DNA [2]; in [5]; at ssDNA) were 16300 nM, 14500 nM and 26100 nM, respectively.
Take `Cc1ccc2nc3ccc(C)cc3c(NCCCNc3c4cc(C)ccc4nc4ccc(C)cc34)c2c1`: the half-maximal inhibitory concentration (IC50) came to 1710 nM in the assay with A549; 2940 nM with U2OS; 2480 nM in the assay with A-375; 6250 nM in the assay on HCT-116; 1360 nM with HeLa; 6200 nM with Huh-7. Further, in the assay with SiHa, the half-inhibitory concentration (IC50) stood at 3820 nM. The Kd at dsDNA was found to be 35400 nM; on Quadruplex DNA [2], 9200 nM. The ΔTm is 2.4 °C in assay [1], 0.7 °C in assay [3] and 14.1 °C with Quadruplex DNA [4].
As to `COC(=O)c1ccc2nc3ccc(C)cc3c(NCCCNCCNCCCNc3c4cc(C)ccc4nc4ccc(C(=O)OC)cc34)c2c1`, the dissociation constant Kd on dsDNA turned out to be 11800 nM; on Quadruplex DNA [2], 2900 nM; in assay [5], 3800 nM. The ΔTm turned out to be 2 °C in assay [1], 4.8 °C in assay [3] and 8.6 °C with Quadruplex DNA [4].

The term IC50 denotes the concentration at which inhibition is half-maximal. A high value points to weaker potency. The ΔTm is the change in melting temperature against a reference sample. What is called Kd is the free concentration of one partner at which half of the binding sites on the other are occupied at equilibrium, for simple one-to-one binding. Low readings indicate higher affinity, high ones lower affinity.

The values above are taken from ChEMBL document CHEMBL4725346, “Syntheses and Evaluation of New Bisacridine Derivatives for Dual Binding of G-Quadruplex and i-Motif in Regulating Oncogene c-myc Expression” (J Med Chem, 2020).
